For data set [1], the target named is T1, B. divergens proteasome β5 subunit (chymotrypsin-like activity) (Babesia divergens, UniProt A0AAD9GDK3).
T1 sequence (A0AAD9GDK3 69-280): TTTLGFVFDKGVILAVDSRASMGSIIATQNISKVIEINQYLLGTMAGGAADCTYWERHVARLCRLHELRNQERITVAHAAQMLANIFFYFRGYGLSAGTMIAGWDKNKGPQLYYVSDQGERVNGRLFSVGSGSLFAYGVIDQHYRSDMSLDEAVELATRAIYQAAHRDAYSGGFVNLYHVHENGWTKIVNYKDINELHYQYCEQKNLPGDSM
Nature of the data set: Suc-LLVY-AMC proteasome activity assay with B. divergens crude cell lysates. The settings on record: for inhibition at 1 µM: read-out: Reduction of Suc-LLVY-AMC measured activity. Type of data set: biochemical. In a few lines:
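Crude lysate made from B. divergens-infected RBCs (~15% parasitemia): saponin lysis, PBS washes, sonication in 20 mM HEPES pH 8.0, 1 µM E64, 0.03% SDS, 1 mM ATP; pooled from 10 cultures. Lysate pre-incubated 30 min at 37 °C with 1 µM test compound. Then 10 µM Suc-LLVY-AMC added; fluorescence 360/465 nm read every 1 min for 1 h at 37 °C. Run in triplicate.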

For data set [2], the system named is HeLa cells. Nature of the data set: Cell toxicity assay, HeLa cells. The note with it: for IC50: Homo sapiens, HeLa, 48 h, read-out: IC50 values, HeLa cells, 48 h, AlamarBlue. Type of data set: cell-based, human. (In general: Resazurin is reduced to fluorescent resorufin, in cell work by metabolically active cells.)
The subject of data set [3] is B. microti. The data set can be described thus: Treatment of B. microti infected mice. Type of data set: in vivo, Babesia microti. Summed up: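 Six female BALB/c mice (~20 g) infected i.p. with 150 µl B. microti-infected blood (50% parasitemia, ~800 × 10⁶ infected RBCs). Dosed i.p. daily from 1 to 7 DPI with test compound at 0.75 mg/kg in PBS or with vehicle (150 µl; three mice each). Activity and appearance observed. Parasitemia counted daily to 15 DPI on tail-snip thin smears. AUC (Riemann sums), Cmax and Tmax compared by t-test.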

The subject of data set [4] is B. microti. Nature of the data set: Parasitemia in B. microti infected mice treated on 5 and 6 DPI. Type of data set: in vivo, Babesia microti. The settings on record: BALB/c mice, 0.75 mg/kg i.p. on 5 and 6 DPI. Summed up:
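Eight female BALB/c mice infected i.p. with B. microti-infected blood (150 µl, 50% parasitemia, ~800 × 10⁶ infected RBCs). Test compound at 0.75 mg/kg in PBS, or vehicle, given i.p. on 5 and 6 DPI (four mice per group). Parasitemia read as percent from thin blood smears taken by tail snip; blood collected on 7 DPI.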

The test system of data set [5] is PMJ2R mouse macrophages. The data set can be described thus: Cell viability assay, PMJ2R mouse macrophages. The data set is classed as cell-based. The note with it: 200 nM, 48 h. In a few lines: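 PMJ2R macrophages grown in RPMI 1640 with gentamicin, amphotericin B and 10% heat-inactivated FCS. Serially diluted test compound added to cultures, with 0.004% DMSO in medium as control. Medium changed every 12 h; 48 h at 37 °C, 5% CO₂. Calcein AM (live) and ethidium homodimer III (dead) staining, counted by flow cytometry. Triplicate cultures; mean ± SD; unpaired t-test.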

For data set [6] the following is noted: rats; ref Yang et al., 2011; cited from earlier work.
Data set [7] concerns B. microti. The data set can be described thus: Pre-treatment of B. microti infected red blood cells prior to mouse infection. Type of data set: in vivo, Babesia microti. The note with it: infected blood pre-treated with 400 nM for 1 h. Summed up: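 Infected blood pooled from three B. microti-infected mice (50% parasitemia). Exposed to test compound at 400 nM final, or to matching DMSO, for 1 h at 37 °C, 5% CO₂. Then injected i.p. (150 µl, 800 × 10⁶ infected RBCs) into three treated and three control BALB/c mice. Parasitemia counted daily for 8 DPI on Diff-Quik thin smears; Cmax and Tmax calculated in R.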

Data set [8] has as its system B. microti proteasome (chymotrypsin-like activity). The data set can be described thus: Suc-LLVY-AMC activity assay on B. microti lysates from treated mice. The data set is classed as in vivo, Babesia microti. The settings on record: mice treated 0.75 mg/kg on 5 and 6 DPI, pooled blood collected 7 DPI.
[9] abbreviates: BALB/c mice, 0.75 mg/kg i.p. daily 1-7 DPI.

Entries after “also recorded” stand apart in the source; their conditions may differ.

What is called IC50 is the point on the concentration scale where inhibition reaches its midpoint. In the case of `CC(C)C[C@H](NC(=O)[C@H](Cc1ccccc1)NC(=O)c1cnccn1)B(O)O` [Bortezomib, bortezomib], the inhibition at 1 µM in data set [1] was 96%. Moreover, in data set [2], the IC50 turned out to be 7 ± 1 nM.

Regarding `CC(C)C[C@H](NC(=O)[C@H](CCc1ccccc1)NC(=O)CN1CCOCC1)C(=O)N[C@@H](Cc1ccccc1)C(=O)N[C@@H](CC(C)C)C(=O)[C@@]1(C)CO1` [Carfilzomib], in data set [3] (setting [9]), the “Adverse effects on spontaneous activity and physical appearance of mice” value is given as “no adverse effects”; the “Peak parasitemia levels and area under curve (AUC) compared to PBS” value was “significantly reduced”. Further, in data set [3] (BALB/c mice, 0.75 mg/kg i.p. daily 1-7 DPI (data not shown)), the “Microscopic appearance of non-parasited RBCs” value is reported as “did not change”. For the same compound, the “Parasitemia on 5, 6 and 7 DPI compared to untreated control” value in data set [3] (daily intra-peritoneal treatment of infected mice) is reported as “lower parasitemia”. Besides, the “Parasite load (parasitemia, mean) at 5 DPI” value in data set [4] (5 DPI) was 47.4 ± 6.3%. In addition, the “Parasite load (parasitemia, mean) at 7 DPI” value in data set [4] (7 DPI) came to 41.5 ± 2.9%. Moreover, in data set [1] (1 μM inhibitor, pilot experiments (data not shown)), the “Reduction of Suc-LLVY-AMC measured activity” value is “completely inhibiting this activity”. In addition, the inhibition at 1 µM in data set [1] was above 90%. The IC50 in data set [2] was determined as 59 ± 36 nM. In addition, the “Fold more potent against B. divergens compared to HeLa” value in data set [2] (ratio of IC50 values HeLa / B. divergens ex vivo culture) is listed as 2–3.5 fold. In addition, in data set [5], the “Toxicity to PMJ2R macrophages” value is listed as “did not show any toxicity; also recorded: did not affect cell viability”. Also, in data set [5] (medium changed every 12 h), the “Survival rate of PMJ2R cells” value worked out at 71.1%. In data set [6], the Plasma clearance was 195 to 319 mL/min/kg; the Terminal half-life is 5 to 20 min; the Tissue distribution entry was “rapid and wide tissue distribution”. Further, the “Reduction of Cmax (parasitemia) on Tmax (7 DPI) compared to control group” value in data set [7] is on record as 31.2%. For the same compound, the “Reduction of Suc-LLVY-AMC activity in B. microti lysates compared to untreated control” value in data set [8] turned out to be 33%.

The values are drawn from PMC6092455 (International Journal for Parasitology: Drugs and Drug …, 2018).
